This sample holds only a part of the variants without activity. Some results are limits rather than exact numbers.

Results on 167 variants are retold here after the RNAGym collection of RNA variant scans (doi:10.1126/science.aae0568).

To fix the notation:
B1: tRNA (parent)
chain: GUUCCGUUGGCGUAAUGGUAACGCGUCUCCCUCCUAAGGAGAAGACUGCGGGUUCGAGUCCCGUACGGAACG

Variants of B1 are the subject of this data set. Kind of data set: yeast fitness relative to wild type (ratio to wild type); higher = fitter; tRNA-Arg(CCU), competitive growth, 37 C, YPD. In short, it runs like this:
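Genotype frequency changes were the basis for Darwinian fitness relative to wild type. The frequencies came from 100-nucleotide paired-end sequencing of gene amplicons from the start population and each end population of pooled yeast strains with tRNA-Arg(CCU) gene variants at the native locus. Competition ran in YPD at 37°C for 24 hours in six replicates, genotypes needed ≥ 100 starting reads, and estimates < 0.5 were set to 0.5.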
With G17A G56A C66G, the yeast fitness was at most 0.5.
Turning to G9A A21C C46G C49G, the yeast fitness was at most 0.5.
With G17C C33A, the yeast fitness was at most 0.5.
The value for A37C A65C was 0.797; that for C29U U32G A43U G44C was at most 0.5.
The value for C11A A14U A42G C62A C66U was at most 0.5; that for C11U U35G U47A G48A A65U was at most 0.5.
In the case of C29G G44C, the yeast fitness came out at 0.755.
Regarding C34G A70U, the yeast fitness was determined as 0.597.
The value for G25A U26C A36G was 1.07; that for A36U G39C C61U was at most 0.5.
As for G10C C34G U54C A70U, the figure is at most 0.5.
The value for U2C A45C was 1.01.
Consider A42U G58C U59A C60U, for which the yeast fitness was found to be 0.659.
As for G9A C11A, the figure is 0.604; as for A14G A36G A45G A65U, at most 0.5; as for C34G U35A G63C, at most 0.5.
In the case of U7A C55U G67C, the yeast fitness was at most 0.5.
For G9A C60G A70U, the yeast fitness came out at 0.584.
As for A14G C33U U47A G51C C62U, the figure is 0.514; as for C4U A45C C60G A69G, at most 0.5; as for A43G U64A, 0.77.
With U2C A20G, the yeast fitness turned out to be 0.98.
The value for C27G C46U C60U was 0.626; that for G44A A65G was 1; that for U3A G6A A37C C55G G58C was at most 0.5.
The value for C24G C34G A43U G67C was at most 0.5; that for G9A G12C A14C G50C was 0.594; that for C30U A57G A65U was 0.667.
In the case of G10C C24A G52A, the yeast fitness is at most 0.5.
As for U3G G17A C30U A57U, the yeast fitness is at most 0.5.
Consider G17A C46G A70U, for which the yeast fitness amounted to 0.578.
As for C5A A14G C22G C27U A37U, the figure is at most 0.5; as for A21C C24G G25C G44A C55G G56A, at most 0.5; as for G6C C11G C29U G50A C55U, at most 0.5.
As for G9A C22G C31U C61A A65C C66A, the figure is at most 0.5; as for A42C C62G A65C, 0.544.
As for G25C A42G, the figure is 0.911; as for C5A U16C A42U, 0.672.
Turning to U7G C33A A69G, the yeast fitness amounted to 0.598.
As for A36C U54A C61G, the figure is 0.635; as for A40C G56C C66G, at most 0.5; as for C5G C27U G67A, 0.524.
The value for U2C G12A A36U was at most 0.5; that for C5G C33U G56C was 0.575; that for G12C A42G was 0.902.
As for U19C C27G, the figure is 0.579; as for G44C C62A C66U, at most 0.5.
On to C24U G41A C61G, for which the yeast fitness turned out to be 0.587.
On to G6A A43U U53C A57C A65U, for which the yeast fitness was at most 0.5.
The value for C5G C27G was 0.81; that for C5U C46G G52C C62G C66U was at most 0.5.
For G23C C29U C49A, the yeast fitness was at most 0.5.
For U16G U54A C55U C66A, the yeast fitness came out at 0.58.
A21U C30A U35C A40G: the yeast fitness was at most 0.5.
Turning to A20G C31G U64C, the yeast fitness was determined as 0.694.
Consider C33U C46U, for which the yeast fitness was determined as 0.708.
With C4G A20U G25A, the yeast fitness was at most 0.5.
With U28G G48A G67C A69G, the yeast fitness was at most 0.5.
In the case of U28C C55U A70U, the yeast fitness was 0.61.
As for U19G G44A G48A G50C, the figure is at most 0.5; as for C22A C34A G56C G58A C61A, 0.597; as for C31U C33A C62U, at most 0.5.
G17A U54C A70G: the yeast fitness was at most 0.5.
In the case of G6A C27G A40C, the yeast fitness was 0.545.
As for A15U C31U U35A A36C U53A, the yeast fitness turned out to be 0.625.
Turning to C30G U47G, the yeast fitness was at most 0.5.
Take C31A U53C: the yeast fitness was 0.571.
The value for G9A C29U C55U was 0.535; that for C30G U54C was 0.568; that for C11U A21C G67A was 0.597.
In the case of U8C C29U G39C A40U, the yeast fitness was at most 0.5.
Turning to U8C G39C U47C U59C, the yeast fitness is at most 0.5.
On to G10C C34G U59A, for which the yeast fitness is at most 0.5.
Regarding G12A C55U C66G, the yeast fitness came out at 0.569.
The value for G9A A14C G58A was 0.546; that for C27U C61G was 0.647.
The value for U35G C49G G52C C62G A69C was at most 0.5; that for A21C C33U was 0.687; that for U3A C24A C27U G56C C66U was at most 0.5.
The value for C11U G51A G56A U59C was at most 0.5; that for G18A C27U was 0.712.
A14G C34G C61A: the yeast fitness is at most 0.5.
As for C29U C31G C33A, the figure is 0.648; as for C29G A40U C55A G67C, at most 0.5; as for U3A C24U G39A, at most 0.5.
As for G10A C11G, the figure is 0.565; as for C5A C24A U26G A43C A69U, at most 0.5.
For U2G G25U A65U, the yeast fitness was determined as 0.532.
The value for G10C C29A A37G U64C was at most 0.5; that for A21G C31A A42G was 0.561; that for C4U U32A U64G was at most 0.5.
For the variant C34U U47C, the yeast fitness worked out at 0.67.
Take C5U C11G: the yeast fitness was found to be 0.597.
The value for C22G C31G C66U A69C was 0.528; that for A15G U54C was 0.905.
Turning to C4G C46U G67C, the yeast fitness amounted to 0.597.
The value for A14C A21U A42C G58C U64A A69C was at most 0.5.
The value for C24A A57C C61G was at most 0.5.
As for G23A A40C U53C, the figure is at most 0.5; as for U2C A37U A43U, 0.568; as for A21C C22G A57G, at most 0.5.
Turning to C4U A40C A70G, the yeast fitness was at most 0.5.
Consider C30A U32G, for which the yeast fitness turned out to be 0.624.
Take U7A G9C G10A C30U C34G G68C: the yeast fitness is at most 0.5.
As to C29A C30G G50C, the yeast fitness was at most 0.5.
The value for U19C C24A G58A C66U was at most 0.5.
As to G12A C22G C31G, the yeast fitness stood at 0.662.
The value for G18A A20U C22U U28A C33U G44C C60A was at most 0.5; that for A20U C29G A43U C66U was at most 0.5.
Turning to A14U C24G U26C U28C A45U C49A, the yeast fitness is at most 0.5.
The value for A21G C34U G48A G67A was at most 0.5; that for C4U A40U was 0.898; that for C11U U47C G67A was 0.783.
With U8A U64A A65C G68A, the yeast fitness is at most 0.5.
As for C4G U8G A21C, the figure is at most 0.5; as for A15C A20G C31U A42C, at most 0.5; as for C29G A45C, 0.614.
The value for U64G G68A was 0.678; that for G6C U13G G18A U54C C55A was at most 0.5; that for A15C C33U was 0.572.
Regarding C5U G41A A70C, the yeast fitness is 0.695.
On to G9A G12U A14U U32G U53A, for which the yeast fitness is at most 0.5.
As for A20C C31U G68C, the figure is 0.609.
The value for U3C A20G U59A was 0.684; that for C22U U47C G51C was 0.54.
As for G39C G50A U59C, the figure is at most 0.5; as for U8C A14C C30G, at most 0.5.
As for C4U C24A C31A A40U A42C C49A, the yeast fitness was at most 0.5.
Turning to G23A G63C, the yeast fitness was determined as 0.613.
As for A21G A42U A57U C62U, the figure is at most 0.5.
As for C4A U28A C31G A40U A65U G68C, the figure is at most 0.5; as for C4A A20C G68A, at most 0.5; as for C5A U13G U32A A42U G52A U54A C60G, 0.649.
As for C5A U35G G41A G56A, the figure is at most 0.5; as for G17A G25C A40U C66G, at most 0.5.
Take G12C A21G G58C: the yeast fitness stood at 0.892.
As for U19A G48C, the figure is 0.861; as for C11G A43C C46G, 0.514.
As to C11G A15G C33G A37G C60A, the yeast fitness was 0.582.
As for A45C C46A C49G, the figure is 0.722; as for U13C U26G C27U C49U C66U, 0.801.
U19C C24G U35C A37U U47A: the yeast fitness was at most 0.5.
As for A20C C33U G41A, the figure is at most 0.5.
As for G12A G17U C49G C60U G68A, the figure is at most 0.5; as for C29G G39C A70U, 0.633; as for C4G U7G C31U A65U, at most 0.5.
In the case of C29U A57U C62A, the yeast fitness is at most 0.5.
As for A15C U59C, the figure is 0.741; as for A21C C22A C24U A36C, at most 0.5.
For the variant C5U C29G G44A A57U, the yeast fitness is at most 0.5.
As for C4G A40U A45U U47C, the figure is at most 0.5; as for U19C C55U U59C C61G, at most 0.5.
Consider U3C U32C G58C, for which the yeast fitness is 1.04.
As for A14C A45U G48A A69U, the figure is at most 0.5; as for C4A C29A C34A C62U, at most 0.5; as for A14U C24G U26G G56C, at most 0.5.
The value for C11G U32G A45G C49U A70U was at most 0.5.
Take C4U G18C A21G A57C: the yeast fitness is at most 0.5.
The value for C5U G6U C11U A15G G48C was at most 0.5; that for U16C C49U A70G was 0.581; that for G6A U8C C34G was at most 0.5.
The value for C5G U47G was 0.611; that for C11U C31G C33U A37C A65U was at most 0.5.
For C11U A43U A70G, the yeast fitness was 0.738.
As for G6C C60G, the figure is 0.731.
On to U13C C31U G56C, for which the yeast fitness is at most 0.5.
